Key:
HeLa cells = assay: STS-induced apoptosis; type: cell-based; conditions: 100 nM STS 20 h without the peptides
How it was run: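 HeLa cells in DMEM + 10% FBS, grown to 70%–80% confluence. Apoptosis induced with 100 nM staurosporine for 20 h; untreated cells as control. Early apoptosis scored by Annexin V–FITC staining, late apoptosis by TUNEL, as percentage of cells. Means + S.D. from three independent experiments.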

[1] = system: selenite-induced cataracts in rats; assay: Selenite cataract in rat pups; type: in vivo, Sprague–Dawley rat; conditions: selenite alone compared with untreated controls

CN[C@@H]1C[C@H]2O[C@@](C)([C@@H]1OC)n1c3ccccc3c3c4c(c5c6ccccc6n2c5c31)C(=O)NC4 [STS, staurosporine] was tested, and the “early-stage apoptosis (% of the cells), inducer alone” value (HeLa cells; Annexin V–FITC) was 14% and the “late stage apoptosis (% of the cells), inducer alone” value (HeLa cells; TUNEL) was 5%.

With O=[Se]([O-])[O-].[Na+].[Na+] [sodium selenite] the “total soluble lens proteins, selenite alone” value ([1]; Fig 9B) was “reduction” and the “lens GSH content, selenite alone” value ([1]; Fig 9C) was “reduction”.
